Experimental data published in BindingDB's records for doi:10.1016/j.bmcl.2018.04.005 (Shanghai Institute of Materia Medica, 2018).

Target: T1, Sortase family protein (Staphylococcus aureus, UniProt Q9S446)
T1 sequence (Q9S446 whole entry): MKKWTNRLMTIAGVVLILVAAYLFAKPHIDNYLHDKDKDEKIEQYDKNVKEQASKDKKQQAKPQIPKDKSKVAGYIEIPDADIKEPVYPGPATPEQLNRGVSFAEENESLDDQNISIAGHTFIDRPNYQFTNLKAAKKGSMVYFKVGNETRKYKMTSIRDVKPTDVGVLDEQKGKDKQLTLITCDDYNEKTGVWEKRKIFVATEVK
Assay: Inhibition of Staphylococcus aureus SrtA deltaN24 mutant assessed as decrease in transpeptidation of IsdA (64 to 323 residues) incubated for 1.25 hrs in presence of NH2-Gly3 nucleophile by SDS-PAGE method
How it was run: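 Recombinant, affinity-purified IsdA64-323 (a natural SrtA substrate from S. aureus) is incubated with purified SrtAΔN24 and NH2-Gly3 nucleophile, with or without test compound. Cleavage at the sorting signal gives the transpeptidation product, which is resolved by SDS-PAGE. Inhibition is judged from partial or complete blockade of product formation. Used as a counter-screen against FRET false positives.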

Structure (SMILES)	IC50 [µM]
CC(C)=CC[C@H](O)c1cc(O)c2c(c1O)C(=O)C=CC2=O	5
CC(C)C=CC(=O)c1cc(O)c2c(O)ccc(O)c2c1O [5,8-Dihydroxy-2-(1-hydroxy-4-methyl-pent-3-enyl)-[1,4]naphthoquinone]	5
